F508del corr = CFTR F508del correction in bronchial cells; CFBE cells, YFP halide quenching; stimulated with forskolin plus potentiator P3; % fluorescence drop versus neutral controls; activity (quench increase), % at 7.58 µM; hit rate 0.36% among 350,000; AID 720511;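 active means mean added fluorescence quench of at least 8% versus neutral control, with both replicates also reaching 8%; inconclusive means only one of the mean or replicate conditions met; inactive means mean below 8% and not both replicates reaching 8%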;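 further: cells transiently co-express mutant CFTR-F508del with the halide-sensitive YFP; corrector assay measuring rescue of mutant channel to the surface after 24 h compound exposure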
GSIS activator = GLuc luminescence reporter in INS-1E cells, primary screen for activators of glucose-dependent secretion of insulin | hit rate 0.61% among 370,000 | INS-1E GLuc reporter insulin secretion, 2-3 h | AID 743287 | activation, % at 16.6 µM;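 active means lowest replicate activation of at least 40%, so every replicate reaches that level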;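 further: 0% = median of neutral control wells and 100% = median of IBMX positive control wells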
E-sel inducer = induces E-selectin expression in human endothelial cells; activation, % at 7.58 µM; hit rate 0.37% among 260,000; HUVEC E-selectin immunofluorescence imaging; normalized: neutral wells 0, TNF-alpha wells 100;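 active means mean E-selectin-positive cell signal at least 10% of the positive control, reached in at least 60% of replicates, without over 20% cell loss; inconclusive means no rule given, readout overlaps actives, possibly toxicity-flagged; inactive means the rest, including those meeting only one limit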
Target sequence (P16581 whole entry, looked up): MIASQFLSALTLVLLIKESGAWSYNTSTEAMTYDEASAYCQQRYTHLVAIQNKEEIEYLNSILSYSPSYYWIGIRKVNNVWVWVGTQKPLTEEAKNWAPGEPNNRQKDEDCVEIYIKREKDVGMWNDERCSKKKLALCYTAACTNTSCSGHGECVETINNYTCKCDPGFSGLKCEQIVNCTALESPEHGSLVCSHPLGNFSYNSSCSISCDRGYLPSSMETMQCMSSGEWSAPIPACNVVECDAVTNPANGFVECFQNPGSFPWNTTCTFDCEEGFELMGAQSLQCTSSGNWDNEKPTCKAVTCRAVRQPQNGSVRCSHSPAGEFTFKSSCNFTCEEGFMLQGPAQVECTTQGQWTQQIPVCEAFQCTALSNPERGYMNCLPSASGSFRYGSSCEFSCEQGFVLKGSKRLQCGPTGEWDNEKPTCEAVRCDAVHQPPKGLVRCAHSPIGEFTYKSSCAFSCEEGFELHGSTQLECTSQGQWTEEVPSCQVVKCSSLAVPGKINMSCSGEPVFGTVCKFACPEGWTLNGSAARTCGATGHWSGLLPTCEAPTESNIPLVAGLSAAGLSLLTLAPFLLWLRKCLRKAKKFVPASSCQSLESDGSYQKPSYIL
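Material: HUVEC primary endothelial cells; Amount: 3,000 cells per well; Dosing: single concentration; Medium: EGM-2 growth medium on 0.1% gelatin-coated wells; Read-out basis: percent E-selectin-positive cells; Signal: immunofluorescence imaging; Control set: TNF-alpha, DMSO.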
ERAP1 HTS inh = ERAP1 (human) enzyme inhibition. Q9NZ08. recombinant ERAP1, Leu-AMC fluorescence, 60 min. inhibition, % at 10.7 µM. hit rate 0.15% among 340,000. AID 652197;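 active means mean replicate inhibition of at least 30%, or all replicates individually reaching that 30% level; inactive means mean below 30% and not every replicate reaching it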;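 further: 0% = neutral control wells and 100% = L-leucinethiol positive control wells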
DENV2 CPE rescue = DENV2-induced cell death inhibition | hit rate 1.7% among 350,000 | DENV2-infected cells, cytopathic effect rescue, plate reader | CPE inhibition, % at 9.99 µM; in the data active means CPE inhibition above about 20%, passing the limit was not always enough; inconclusive means no clear call, values can overlap the other calls; tested in BHK-21 cells;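 further: 0% = median of neutral control wells and 100% = median of positive control wells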
miR-122 sensor = inhibitors of miR-122 in Huh7 cells; Huh7 miR-122 Renilla luciferase sensor, 48 h; neutral wells = 0, positive control = 100; activation (reporter increase), % at 12.5 µM; hit rate 0.3% among 340,000; AID 602342;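 active means mean replicate activation score at least 90 and every replicate individually at or above 90; inconclusive means only one of the two criteria met; inactive means neither criterion met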;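 further: higher luciferase means less miR-122 activity so hits act as miR-122 inhibitors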
Numbers without * were called inactive; u = inconclusive; x = no result given; ! = a repeat was not active; [ ] = remark or other dose. Only some compounds are listed: those with a hit (about 2.6% of all), similar ones and a draw of the others.

SMILES | F508del corr | GSIS activator | E-sel inducer | ERAP1 HTS inh | DENV2 CPE rescue | miR-122 sensor
N#C[C@@H]1[C@@H](c2ccccc2-c2ccccc2F)[C@H](CO)N1C(=O)C1CC1 | 1 | 3 | 0 | 1 | -10 | x
C[C@H](CO)N1C[C@H](C)[C@H](CN(C)C(=O)Nc2ccccc2)Oc2c(NC(=O)Nc3ccc(F)cc3)cccc2C1=O | 1 | -11 | 0 | 1 | -1 | -3[16.7 µM]
C=C1C(=O)[C@]23C[C@H]1CC[C@H]2[C@]1(C)[C@@H](OC(C)=O)CC[C@@](C)(C(=O)O)[C@H]1C[C@@H]3O | 8.6* | 84* | 0 | x | u | 7
Cc1noc(C)c1NC(=O)Nc1ccc2c(c1)CC(=O)N([C@@H](C)CO)C[C@H](C)[C@H](CN(C)Cc1ccc(Oc3ccccc3)cc1)O2 | -1 | -33 | 399* | x | 4 | -7[16.7 µM]
C[C@H](CO)N1C[C@H](C)[C@@H](CN(C)C(=O)NC2CCCCC2)Oc2ccc(NC(=O)C3CC3)cc2CC1=O | -1 | -2 | 0 | 0 | -7 | 1[16.7 µM]
COc1ccc2c3c(n(C)c2c1)[C@H](CO)N(C(=O)c1ccccc1)CC31CN(C)C1 | 2 | 9 | 0 | x | 16 | x
Cc1ccccc1S(=O)(=O)N(C)C[C@@H]1OCc2ccccc2-c2ccccc2C(=O)N([C@H](C)CO)C[C@H]1C | -1 | -12 | -1 | 1 | -1 | x
CCNC(=O)[C@H]1[C@H](CO)[C@H]2Cn3c(ccc(-c4ccc(F)cc4)c3=O)[C@H]2N1C | x | 19 | x | x | x | x
CCC(=O)N1CCC2(CC1)CN(S(=O)(=O)c1ccccc1)[C@@H](CO)c1[nH]c3cc(OC)ccc3c12 | 2 | -22 | 0 | -3 | 28* | x
NC(=O)c1ncn([C@@H]2O[C@H](C(=O)N[C@H](Cc3c[nH]c4ccccc34)C(=O)O)[C@@H](O)[C@H]2O)n1 | 3 | x | 0 | 0 | -10 | x
C[C@@H]1CN([C@H](C)CO)C(=O)c2cc(C#Cc3cccc(F)c3)cnc2O[C@H]1CN(C)C(=O)C1CCCCC1 | 6 | -25 | 0 | 1 | 5 | -8[16.7 µM]
O=C(C[C@@H]1CC[C@@H]2[C@H](COC[C@@H](O)CN2S(=O)(=O)c2ccc(Cl)cc2)O1)NCCN1CCCCC1 | 1 | 9 | 0 | 0 | 3 | x
CC(=O)c1ccc(N(C(=O)CNC(=O)c2ccco2)C(C(=O)NC2CCCC2)c2ccc(C)o2)cc1 (stereo unspecified) | 4 | 10 | 33* | -5 | 3 | -1
CCC(=O)N1CC2(C1)[C@H](c1ccc(-c3ccc(F)cc3)cc1)[C@H](CO)N2C(C)=O | 0 | -10 | 0 | 0 | 1 | x
O=S(=O)(N[C@@H]1CC[C@H](CCn2cc(-c3cccnc3)nn2)O[C@H]1CO)c1ccccc1 | 1 | 19 | -1 | -3 | 15 | x
COC(=O)CCCCCC(CCC(=O)OC)NC(C)=O (stereo unspecified) | x | x | x | x | x | 238*
CO[C@H]1CN(C)C(=O)c2ccc(NC(=O)Nc3ccccc3)cc2OC[C@H](C)NC[C@@H]1C | -3 | -16 | 0 | -3 | 32* | x
C[C@H]1CN([C@@H](C)CO)C(=O)c2ccccc2-c2ccccc2CO[C@@H]1CN(C)Cc1cccnc1 | 1 | 1 | 1 | 2 | 4 | x
CC(C)NC(=O)Nc1ccc2c(c1)CC(=O)N([C@H](C)CO)C[C@@H](C)[C@@H](CN(C)Cc1ccc(Oc3ccccc3)cc1)O2 | -2 | -20 | -14 | 2 | -20 | 97*[16.7 µM]
CO[C@@H](CN(C)C(=O)c1ccc2c(c1)OCO2)[C@@H](C)CN([C@H](C)CO)S(=O)(=O)c1ccc(Cl)cc1 | 0 | 2 | 0 | -1 | 17 | x
C[C@@H]1CCCCO[C@H](CN(C)S(C)(=O)=O)[C@H](C)CN([C@@H](C)CO)C(=O)c2cc(NC(=O)Nc3ccc(C(F)(F)F)cc3)ccc2O1 | x | -3 | x | x | x | x
CCCSc1cc(NCCOC(=O)CCC)c([N+](=O)[O-])c2nonc12 | x | 14 | x | x | x | 14
Cc1ccc2sc(-c3ccc(NC(=O)c4cc(-n5cnnc5)ccc4Cl)cc3)nc2c1 | x | 119* | x | x | x | -5
C[C@@H]1CCCCO[C@@H](CN(C)C(=O)Nc2ccc(F)cc2)[C@H](C)CN([C@H](C)CO)C(=O)c2cc(NC(=O)c3ccncc3)ccc2O1 | 2 | 1 | 0 | -1 | 27* | -4[16.7 µM]
CCCCNc1c(-c2ccc(Sc3ccc(OC)cc3)cc2)nc2cc(C)ccn12 | 2 | 9 | 1 | x | 82* | -1
SMILES | F508del corr | GSIS activator | E-sel inducer | ERAP1 HTS inh | DENV2 CPE rescue | miR-122 sensor
CN1c2ccc(Br)cc2[C@@H]2[C@@H](CCN2C(=O)C2CCOCC2)[C@@H]1CO | 0 | 6 | 1 | 0 | -11 | -3[16.7 µM]
CCCCC1=CC2=CC(=O)C(C)(OC(=O)CC)C(=O)C2=CN1CCc1c[nH]c2ccccc12 (stereo unspecified) | 2 | x | 0 | -8 | 20* | -1
O=C(C[C@@H]1C[C@@H]2c3cc(NC(=O)c4ccc5c(c4)OCO5)ccc3O[C@@H]2[C@H](CO)O1)NC1CCCC1 | -3 | 0 | 0 | -2 | 38* | 4[16.7 µM]
CCOC(=O)c1ccc(NC(=O)c2nc[nH]c2C(=O)NCCCNC(=O)c2[nH]cnc2C(=O)Nc2ccc(C(=O)OCC)cc2)cc1 | -1 | 10 | 0 | -1 | 9 | x
C[C@@H]1CN([C@@H](C)CO)C(=O)c2cc(NS(=O)(=O)c3ccc(Cl)cc3)ccc2O[C@@H]1CN(C)Cc1ccc(C(F)(F)F)cc1 | 9.8* | -7 | 0 | x | x | -5[16.7 µM]
COCCNc1nc(NCc2cccs2)nc2ccsc12 | 1 | 38 | 0 | -2 | -3 | -7
COc1ccccc1-c1ccc([C@H]2[C@@H](CO)N(C(C)=O)[C@@H]2CN(C)C(C)=O)cc1 | 3 | 7 | 0 | 1 | 0 | x
COCC(=O)N1CC(=O)N2[C@@H](CO)[C@@H](c3ccc(C#Cc4cccc(OC)c4)cc3)[C@@H]2C1 | -1 | 8 | 0 | 0 | -2 | x
O=C(Nc1ccc(Cl)cn1)c1cccc2ccccc12 | 13* | -8 | x | -2 | -2 | 19
O=C(NCCc1ccncc1)[C@@H]1[C@@H](CO)[C@@H]2Cn3c(ccc(-c4cccc(F)c4)c3=O)[C@H]1N2 | 2 | 22 | 0 | 1 | 85* | 2[16.7 µM]
CC(C)Cn1c(=S)[nH]c2cc(C(=O)NCc3ccccc3F)ccc2c1=O | -2 | -1 | 0 | -1 | 62* | -2
CCOc1cc(C2C3=C(CC(C)(C)CC3=O)Nc3n[nH]c(C)c32)ccc1O (stereo unspecified) | 1 | 43* | x | -2 | -3 | -4
COc1ccc(/C=N/NC(=O)Cn2cnc3ccccc3c2=O)cc1OC | x | 56* | -1 | x | x | -4
CO[C@@H]1CN(C)C(=O)c2ccc(NS(C)(=O)=O)cc2OC[C@H](C)N(Cc2ccccc2)C[C@@H]1C | x | 17 | x | x | x | x
COCC#Cc1ccc2c(c1)O[C@H](CN(C)C(=O)C1CC1)[C@@H](C)CN([C@@H](C)CO)S2(=O)=O | -3 | 2 | 0 | 0 | 3 | 7[16.7 µM]

Source: PubChem BioAssay (Broad Institute)
